Measurements gathered from unrelated publications.
Protocols differ between the studies behind these lines.
Action: inhibitor
PDGFRB: Platelet-derived growth factor receptor beta (PDGFRB, Homo sapiens, UniProt P09619)
DHODH: Dihydroorotate dehydrogenase (quinone), mitochondrial (DHODH, Homo sapiens, UniProt Q02127)
PSMB8: Proteasome subunit beta type-8 (PSMB8, Homo sapiens, UniProt P28062)
PTGS2: Prostaglandin G/H synthase 2 (PTGS2, Homo sapiens, UniProt P35354)
TYMS: Thymidylate synthase (TYMS, Homo sapiens, UniProt P04818)

| SMILES | target | effect on | method | time | pH | setting | IC50 |
| --- | --- | --- | --- | --- | --- | --- | --- |
| Cc1cc(Nc2cc3ncccc3c(N[C@@H]3C[C@H]4CC[C@@H](C3)N4CCC#N)n2)n[nH]1 | PDGFRB | target engagement in cells | BRET | – | – | – | > 10 µM |
| CC(C)=CCC[C@@H](C)c1ccc(C)c(O)c1 | UDP-glucuronosyltransferase 1A1 (UGT1A1, Homo sapiens, UniProt P22309) | enzyme activity | – | 90 min | – | – | 11.3 µM |
| Cc1cc(Nc2ccc(C(C)(C)C)cc2)n2ncnc2n1 | DHODH | enzyme activity | – | – | – | – | > 100 µM |
| Cc1nc(NC2CCc3cc(Br)ccc3C2)c2c(C)noc2n1 (centres unmarked) | DHODH | enzyme activity | absorbance | – | – | – | > 100 µM |
| O=C(CSc1ncn[nH]1)Nc1ccc(C23CC4CC(CC(C4)C2)C3)cc1 | Transcriptional enhancer factor TEF-4 (TEAD2, Homo sapiens, UniProt Q15562) | enzyme activity | – | – | – | – | 0.71 µM |
| Cc1ncc(C(=O)N[C@@H](CC(C)C)C(=O)N[C@@H](CC2CCC(C)CC2)C(=O)N[C@H](/C=C/S(C)(=O)=O)Cc2ccc(CN)cc2)s1 (some centres unmarked) | PSMB8 | enzyme activity | – | – | – | lysate | > 10 µM |
| CCCCCCCC(=O)N[C@H](CN1CCCC1)[C@H](O)c1ccc2c(c1)OCCO2 | Lysosomal acid glucosylceramidase (GBA1, Homo sapiens, UniProt P04062) | enzyme activity | – | – | – | – | 15 µM |
| Oc1ccc(Cl)cc1Nc1nc(NCC2CCCO2)c2ccccc2n1 (centres unmarked) | Lysosomal acid glucosylceramidase (GBA1, Homo sapiens, UniProt P04062, R534H) | enzyme activity | fluorescence | – | pH 5.9 | – | 1.5 µM |
| Cc1ncc(C(=O)N[C@@H](CC(C)C)C(=O)N[C@@H](CC2CCC3CCCCC3C2)C(=O)N[C@H](/C=C/S(C)(=O)=O)Cc2ccc(CN)cc2)s1 (some centres unmarked) | PSMB8 | enzyme activity | – | – | – | lysate | 3.24 µM |
| Cc1ccc(Nc2c(-c3ccc(S(C)(=O)=O)cc3)nc3cccc(C)n23)cc1 | PTGS2 | enzyme activity | – | – | – | – | 0.12 µM |
| Cc1ncc(C(=O)N[C@@H](CC2CCCC3CCCCC32)C(=O)N[C@@H](CC(C)C)C(=O)N[C@H](/C=C/S(C)(=O)=O)Cc2ccc(CN)cc2)s1 (some centres unmarked) | PSMB8 | enzyme activity | – | – | – | lysate | 0.555 µM |
| CN1CCN(c2ccc(Nc3ncc4cc(C#N)c(=O)n(C5CCCC5)c4n3)cc2)CC1 | Ephrin type-B receptor 3 (EPHB3, Homo sapiens, UniProt P54753) | enzyme activity | – | – | – | – | 2.54 µM |
| CCOc1ccc2c(-c3cc(C)nc(Nc4cc(OC)cc(C(F)(F)F)c4)n3)cnn2n1 | Dual specificity tyrosine-phosphorylation-regulated kinase 3 (DYRK3, Homo sapiens, UniProt O43781) | enzyme activity | – | – | – | – | > 10 µM |
| CS(=O)(=O)c1ccc(-c2nc3ccccn3c2Nc2ccccc2)cc1 | PTGS2 | enzyme activity | – | – | – | – | 0.07 µM |
| CCOC(=O)C1CCN(C(=O)c2ccc(N(C)Cc3cnc4nc(N)nc(N)c4n3)cc2)CC1 | TYMS | enzyme activity | – | – | – | – | 74 µM |
| Cc1ncc(C(=O)N[C@H](C(=O)N[C@@H](CC(C)C)C(=O)N[C@H](/C=C/S(C)(=O)=O)Cc2ccc(CN)cc2)C2CCCCC2)s1 | PSMB8 | enzyme activity | – | – | – | lysate | 3.14 µM |

| SMILES | target | effect on | method | time | pH | setting | IC50 |
| --- | --- | --- | --- | --- | --- | --- | --- |
| Cc1cnc(-c2ccc(-c3ccc(NC(=O)Nc4c(F)cc(F)cc4F)cc3F)c3c2C(=O)NC3)[nH]1 | PDGFRB | enzyme activity | – | – | – | – | 0.0104 µM |
| CC(C)C[C@H](NC(=O)c1ccc(-c2ccccc2)nc1)C(=O)N[C@@H](CC(C)C)C(=O)N[C@H](/C=C/S(C)(=O)=O)Cc1ccc(CN)cc1 | PSMB8 | enzyme activity | – | – | – | lysate | > 10 µM |
| Cc1nc(Nc2ccc(S(F)(F)(F)(F)F)cc2)c2c(C(F)(F)F)noc2n1 | DHODH | enzyme activity | absorbance | – | – | – | > 100 µM |
| C=C1/C(=C\C=C2/CCC[C@]3(C)[C@@H]([C@H](C)/C=C/[C@@H](O)C4CC4)CC[C@@H]23)C[C@@H](O)C[C@@H]1O | Multidrug resistance-associated protein 1 (ABCC1, Homo sapiens, UniProt P33527) | transporter uptake | radiometric | – | – | cell membranes | 12.3 µM |
| COC(=O)C1CCN(C(=O)c2ccc(NCc3cnc4nc(N)nc(N)c4n3)cn2)CC1 | TYMS | enzyme activity | – | – | – | – | 80 µM |
| CCn1ncc2c1-c1cnc(N)c(c1)O[C@H](C)c1cc(F)ccc1-c1nn(C)nc1C2 | Ephrin type-A receptor 1 (EPHA1, Homo sapiens, UniProt P21709) | enzyme activity | radiometric | – | – | – | 0.285 µM |
| Cc1nc(Nc2ccc(C(F)(F)F)cc2)c2c(C(F)(F)F)noc2n1 | DHODH | enzyme activity | absorbance | – | – | – | 18 µM |
| C[C@@H]1O[C@H](CNS(=O)(=O)c2ccc(C#CC3CC3)s2)[C@@H](O)[C@H](O)[C@@H]1O | Fucose-binding lectin PA-IIL (lecB, Pseudomonas aeruginosa, UniProt Q9HYN5) | enzyme activity | – | – | – | – | 2.5 µM |
| COc1ccc(C[C@H](NC(=O)[C@H](C)NC(=O)CN2CCOCC2)C(=O)N[C@@H](CC2CCC(OC)CC2)C(=O)[C@@]2(C)CO2)cc1 (some centres unmarked) | PSMB8 | enzyme activity | – | – | – | lysate | 3.98 µM |
| Nc1nc(N)c2nc(CNc3ccc(C(=O)N4CCC(C(=O)O)CC4)cc3)cnc2n1 | TYMS | enzyme activity | – | – | – | – | 67 µM |
| CC[C@@H]1[C@H](F)C(=O)N[C@@H]1COc1nccc2cc(C(N)=O)c(OC)cc12 | Ephrin type-A receptor 7 (EPHA7, Homo sapiens, UniProt Q15375) | enzyme activity | – | – | – | – | > 5 µM |
| COc1ccc(C[C@H](NC(=O)[C@H](C)NC(=O)CN2CCOCC2)C(=O)N[C@H](C(=O)[C@@]2(C)CO2)C2CCCCC2)cc1 | PSMB8 | enzyme activity | – | – | – | lysate | > 10 µM |
| COc1ccc(S(=O)(=O)ON=C2C=C(C)C(=O)C(C)=C2)cc1 | Histone acetyltransferase KAT7 (KAT7, Homo sapiens, UniProt O95251) | enzyme activity | radiometric | – | – | – | > 100 µM |
| CCCN(C)Cc1cc(-c2[nH]c3cccc(F)c3c(=O)c2C)ccc1Cc1ccc(OC(F)(F)F)cc1 | DHODH | enzyme activity | – | – | – | – | > 10 µM |
| COC1CCC(C[C@H](NC(=O)[C@H](CC(C)C)NC(=O)c2cnc(C)s2)C(=O)N[C@H](/C=C/S(C)(=O)=O)Cc2ccc(CN)cc2)CC1 (some centres unmarked) | PSMB8 | enzyme activity | – | – | – | lysate | > 10 µM |
| O=C1N[C@H]2n3c(cc(Br)c3Br)C(=O)N3CCC[C@]23N1 (racemic) | Proteasome subunit beta type-8, chymotrypsin-like site (PSMB8, Homo sapiens, UniProt P28062) | enzyme activity | – | – | – | – | 6.7 µM |
